# MT stabilizer: microtubule stabilizers in HeLa cells, primary screen, imaging, high-content imaging; AID 2205, 2009; % tubulin-high responders, % at 10 µM; hit rate 0.83% among 200,000; HeLa tubulin immunostaining HCS, 24 h; share of cells brighter than vehicle mean+2SD;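 active = plate Z-score above 3 for both tubulin-high and condensed-nucleus cell shares, with cell loss under 80%, at 10 µM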;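 note: anti alpha tubulin signal scored within the nucleus-defined area of each cell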
# bCat nuc transl: modulators of beta-catenin nuclear translocation, primary screen, imaging, HeLa cells, immunofluorescence, high-content; hit rate 0.3% among 190,000; nuclear translocation activity, % at 5 µM;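 active = nuclear translocation activity above 50% at 5 µM, with a well cell count of 50 or more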;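 note: per-cell ratio of nuclear to cytoplasmic median beta-catenin stain intensity; plate controls were DMSO negative control for no effect and GSK-3 inhibitor IX positive control for full effect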
#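 Assay system: human HeLa cells, native beta-catenin; doses: 5 µM primary, 0.02–20 µM confirmation; incubation: compound treatment 24 h, 37°C, 5% CO2; technique: fluorescence imaging of beta-catenin antibody stain plus DAPI; measure: % activation, nuclear-to-cytoplasmic median beta-catenin signal ratio per cell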
# APP transl inh: inhibitors of APP translation via 5'UTR reporter, primary screen, APP 5'UTR luciferase, SH-SY5Y cells; SH-SY5Y APP 5'UTR-luciferase reporter, luminescence; inhibition, % at 2 µM; hit rate 0.82% among 190,000;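 active = inhibition above a set limit, derived from the sample mean plus 3 SD, cut at about 45% in these data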
# L major viab: Leishmania major promastigote growth inhibition, primary screen; Leishmania major promastigotes, resazurin fluorescence viability; hit rate 9% among 200,000; inhibition, % at 10 µM; in the data active = inhibition above about 50%;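 note: promastigotes grown with compound for 44 hours at 28 °C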
# Ba/F3 V617F tox: reduced viability of JAK2V617F-dependent Ba/F3 cells, primary screen, JAK2V617F inhibitor project, cell-based, Ba/F3 EpoR-JAK2V617F, luminescence; AID 1446, 2008; inhibition, % at 5.6 µM; ATP luminescence; hit rate 1.1% among 220,000;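 active = inhibition above the campaign mean plus 3 SD over all tested compounds, cut at about 24% in these data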;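 note: cytokine-independent growth of Ba/F3 cells driven by EpoR plus mutant JAK2; 0% = DMSO-treated cells and 100% = JAK inhibitor I control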
# BaF3 tox: parental Ba/F3 cell viability inhibition, counter-screen for JAK2V617F inhibitor project, murine pro-B, CellTiter-Glo luminescence. inhibition, % at 5.6 µM. hit rate 1.1% among 220,000. CellTiter-Glo ATP luminescence. AID 1486, 2009;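 active = inhibition above a per-campaign cutoff, the mean inhibition of all tested compounds plus 3 SD, cut at about 27% in these data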;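 note: 0% = DMSO wells and 100% = JAK Inhibitor I control wells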
# Numbers without * were called inactive; / = no result shown. This is a sample that favours compounds with a hit; in the whole collection about 9.6% have one here.
SMILES,MT stabilizer,bCat nuc transl,APP transl inh,L major viab,Ba/F3 V617F tox,BaF3 tox
CC(Nc1ccc(Cl)cc1)c1cc(Cl)ccc1O (centres undefined),3.4,1.6,-7.0,29.1,-3.6,3.3
O=[N+]([O-])c1cc(S(=O)(=O)Nc2ccccc2)ccc1N1CCN(c2ccccc2)CC1,3.8,-3.7,-7.7,88.4*,0.5,7.5
NC(=O)CCC(NS(=O)(=O)c1ccc(Cl)cc1)C(=O)NCc1ccc(Cl)cc1 (centres undefined),1.8,/,6.3,60.2*,2.8,10.3
CCOC(=O)c1cc(N)cc([N+](=O)[O-])c1,5.6,/,-6.0,8.2,-7.1,2.0
CCn1c(SCc2ccccc2)nnc1-c1ccc(S(=O)(=O)N2CCCCC2)cc1,1.5,-0.3,-7.0,98.7*,6.6,17.7
CNc1ccc(Br)cc(C(=O)/C=C/c2cccc(Cl)c2Cl)c1=O,9.9*,1.4,41.9,96.0*,0.0,8.7
O=C(NCC1CCCO1)c1cccc(NC(=O)c2ccco2)c1 (centres undefined),4.2,/,-55.1,42.3,3.1,2.0
COC(=O)c1ccccc1NC(=S)N(Cc1ccc2c(c1)OCO2)Cc1cc2cc(C)ccc2[nH]c1=O,2.1,2.1,12.1,99.4*,5.8,6.6
S=c1[nH]nc(-c2ccco2)n1/N=C/C(Cl)=C/c1ccccc1,/,-1.5,/,/,0.0,-7.8
CCCCSc1nnc(CCNC(=O)OC(C)(C)C)o1,/,2.3,/,/,-1.6,-1.3
O=C(CCC1CCCN(C2C3CC4CC(C3)CC2C4)C1)NCc1ccc(F)c(F)c1 (centres undefined),5.3,2.1,-12.4,56.1*,-0.1,4.3
Cc1ccc(NC(=O)Nc2cnccn2)cc1C,/,-0.8,/,/,-4.8,0.1
COc1cccc(-c2nc(CS(=O)CC(=O)NCc3ccc4c(c3)OCO4)c(C)o2)c1 (centres undefined),5.0,/,/,-3.4,-0.6,5.2
O=C(N/N=C/c1ccsc1)c1cc(-c2cccs2)nc2ccccc12,10.4*,1.2,44.8,20.0,2.4,7.6
Cc1c(C(=O)NCC2CCCO2)oc2ccc3c(c12)C(=O)CC(C)(C)O3 (centres undefined),4.3,3.1,-156.5,3.1,0.4,94.3*
COc1ccc(Nc2cc(C)c3ccccc3n2)cc1,1.2,-0.7,-85.1,82.5*,-0.1,4.2
CCn1c(=O)n(CC(=O)Nc2cc(OC)c(OC)c(OC)c2)c(=O)c2ccccc21,0.7,/,/,-7.5,-2.0,0.3
Oc1ccc(/C=N/Nc2ncc(Br)cn2)c(O)c1,9.0,-0.2,-18.8,98.7*,14.8,17.9
COC(=O)c1cc(=O)n(Cc2ccc(OC)cc2)c(=NCc2ccc(OC)cc2)s1,4.7,-1.6,15.4,7.2,2.4,5.7
Cc1cccc(-c2nc(NCCCN3CCOCC3)c3ccccc3n2)c1,1.5,-5.1,-13.8,100.4*,-2.4,2.8
CCC(Sc1nc2cc(OC)c(OC)cc2c(=O)n1CCc1ccc(OC)c(OC)c1)C(=O)NCCOC (centres undefined),2.3,-1.2,7.2,79.6*,1.8,2.4
COc1ccc2c(c1)nc(N)n2Cc1ccccc1,4.2,/,15.2,63.6*,1.3,5.7
Cc1ccc(CNC(=O)/C=C/c2ccc(S(=O)(=O)NCc3ccco3)cc2)cc1,0.8,0.4,-1.4,78.0*,-1.0,3.0
CC(C)(C)C(=O)Nc1cc(S(=O)(=O)Nc2ccc(Cl)cc2)ccc1Cl,2.5,0.0,-9.7,75.5*,-0.6,4.4
Cc1[nH]n2c(=O)c3c(nc2c1-c1ccccc1)CCCC3,2.8,-4.3,-7.4,99.0*,-1.3,2.6
SMILES,MT stabilizer,bCat nuc transl,APP transl inh,L major viab,Ba/F3 V617F tox,BaF3 tox
Cc1cccnc1NC(=O)C1CCN(S(=O)(=O)c2c(C)noc2/C=C/c2ccco2)CC1,2.9,1.8,-0.3,4.8,-1.2,3.9
CC1(C)Cc2c(ccc3ccccc23)/C(=C/C(=O)N2CCCCC2)N1,2.1,-2.2,-1.5,17.7,1.4,21.6
CC1=C(C(=O)NCc2ccccn2)C2(CCC(C)CC2)OC1=O (centres undefined),3.5,-3.2,7.0,8.2,-3.0,-0.5
CC(C(=O)Nc1cccc(S(=O)(=O)N2CCOCC2)c1)N1CCN(c2ccc(F)cc2)CC1 (centres undefined),1.2,1.2,0.0,-6.2,0.2,2.2
Cc1ccccc1C(=O)/C=C1/SCC(=O)N1C,2.1,-2.2,11.6,15.9,2.7,5.2
CC1CCc2c(sc(N)c2C(=O)OC(C)C)C1 (centres undefined),2.8,0.9,19.0,-2.3,0.0,3.2
CCOC(=O)C1(Cc2cccc(OC)c2)CCN(C2CCOCC2)CC1,2.4,-0.5,-1.0,81.0*,-0.9,2.9
Cc1nc(SCc2ccccc2)c([N+](=O)[O-])[nH]1,1.7,/,15.9,54.1*,1.3,6.6
Cc1ccc(S(=O)(=O)Nc2cc(C(C(=O)OC(C)C)C(=O)C(F)(F)F)c(O)c3ccccc23)c(C)c1 (centres undefined),7.1,-2.9,-4.2,92.0*,-2.5,2.6
CN(c1ccccc1)S(=O)(=O)c1ccc(C(=O)Nc2nccs2)cc1,6.5,/,3.1,5.1,-3.2,10.3
CC1CC(C)CN(S(=O)(=O)c2ccc(C(=O)NCCCn3ccnc3)cc2)C1 (centres undefined),4.7,-1.0,72.6*,0.1,6.3,4.3
Fc1ccc(-c2[nH]ncc2CN(CC2CCC2)CC2CCCO2)c(F)c1 (centres undefined),2.1,-1.3,5.6,3.0,-3.1,13.6
Cc1cc(/C=N/N2CCN(C)CC2)c(C)n1-c1ccc(Cl)cc1,/,-0.1,/,/,-1.7,0.9
CSc1ccc(CN2CCC(O)CC2)cc1,2.5,/,-3.0,80.8*,-1.9,3.8
O=C(CCS(=O)(=O)c1cccs1)Nc1ccc(C(=O)NC2CCN(Cc3ccccc3)CC2)cc1,1.3,-3.9,6.8,-6.1,-0.3,4.1
O=C(NNc1ccnc2cc(Cl)ccc12)C1CCCCC1,2.0,2.9,17.9,10.0,25.2*,35.5*
CC(NC(=O)COc1ccccc1-c1ccccc1)c1ccccc1 (centres undefined),4.3,/,-24.4,34.4,-2.8,2.2
O=C(O)CC1S/C(=N/N=C/c2ccc([N+](=O)[O-])cc2)N(c2ccc(O)cc2)C1=O (centres undefined),2.3,0.6,-4.1,-7.7,0.0,79.8*
CC[n+]1c(/C=C(\C)OC)sc2ccccc21,2.8,0.2,-8.2,19.3,-1.2,9.2
Cc1c(NC(=O)c2cccc(-c3cc4ccccc4oc3=O)c2)cccc1-c1nc2ncccc2o1,7.8,-1.6,-1.6,2.2,-1.4,6.2
Cc1ccc(-n2cc(CN3CCC(O)(c4ccccn4)CC3)c(-c3ccc(F)cc3)n2)cc1,4.5,-0.7,7.0,72.6*,-0.3,7.6
CCc1ccc(C(=O)COC(=O)c2ccc(Cl)nc2)cc1,5.5,-0.8,-62.3,-2.4,-3.4,-5.0

# Compound activity as filed in PubChem BioAssay.
